Published values gathered from unrelated publications.
Compare with care: the assays were run in different laboratories.
CDK5: Cyclin-dependent kinase 5 (CDK5, Homo sapiens, UniProt Q00535)
CDK5 with p25: Cyclin-dependent kinase 5, with p25 (CDK5, Homo sapiens, UniProt Q00535)
CDK5 with p35: Cyclin-dependent kinase 5, with p35 (CDK5, Homo sapiens, UniProt Q00535)

With `Nc1ncnc2occ(-c3ccc(NC(=O)Nc4cc(C(F)(F)F)ccc4F)cc3)c12` the remaining signal was 0.55% (CDK5; cell-free assay, inhibitor; 20 µM).
`CCCOc1ccc(OC)c(F)c1C(=O)c1ccc(C(=O)N[C@@H]2CNC[C@H]2NC(=O)c2ccc3[nH]ncc3c2)cc1` has a remaining activity of 1% (CDK5 with p25; enzyme activity, inhibitor; 10 µM).
`C[C@H](c1ccnc(Nc2nc3ccc(-c4cc(N(C)C)ncn4)cc3[nH]2)c1)N1CCN(C(=O)CC(F)(F)F)CC1` gave a remaining binding of 86% (CDK5; cell-free assay, competition with immobilised ligand; 0.1 µM).
`N#CCCc1ccc2c(c1)-c1[nH]c3ccc([N+](=O)[O-])cc3c1CC(=O)N2` gave a remaining signal of 5.79% (CDK5 with p25; cell-free assay; 0.5 µM).
For `CC(C)c1ccc(NC(=O)c2cccs2)c(-c2nc3ccccc3[nH]c2=O)c1`, the activity vs control was 103% (CDK5 with p35; enzyme activity, inhibitor; 1 µM).
For `COc1ccc2c(c1)O[C@@H](c1ccc(OC)c(OC)c1)C[C@H]2NC(=O)C1(c2ccc3c(c2)OC(F)(F)O3)CC1`, the remaining binding was 100% (CDK5; cell-free assay, competition with immobilised ligand; 1 µM).
With `Cc1ccc(C(=O)NCc2ccsc2)cc1C#Cc1cn(C(C)C)c2ncnc(N)c12` the activity vs control was 96% (CDK5 with p35; enzyme activity, inhibitor; 1 µM).
For `O=C1NC(c2ccccn2)Sc2ccccc21` (stereo not drawn), the remaining binding was 86% (CDK5; cell-free assay, competition with immobilised ligand; 1 µM).
With `CC[C@H](C)[C@H](NC(=O)[C@H](CCC(N)=O)NC(=O)[C@H](CC(C)C)NC(=O)[C@H](CCSC)NC(=O)[C@H](CCCCN)NC(=O)[C@H](CO)NC(=O)[C@H](CO)NC(=O)[C@H](CCSC)NC(=O)[C@H](CC(C)C)NC(=O)[C@H](CC(N)=O)NC(=O)[C@@H](NC(=O)[C@@H](NC(=O)[C@H](CO)NC(=O)[C@H](CC(C)C)NC(=O)[C@H](CS)NC(=O)[C@H](CCCNC(=N)N)NC(=O)[C@H](CC(=O)O)NC(=O)[C@H](Cc1c[nH]c2ccccc12)NC(=O)[C@H](Cc1ccccc1)NC(=O)[C@H](C)NC(=O)[C@H](CCC(=O)O)NC(=O)[C@@H](N)CCCCN)C(C)C)[C@@H](C)CC)C(=O)N[C@@H](CC(N)=O)C(=O)N[C@@H](C)C(=O)O` the remaining activity was 87% (CDK5 with p25; enzyme activity, inhibitor, radiometric; 10 µM, 20 min).
`CS(=O)(=O)c1cc(C2(NC(=O)c3cncc4c3cnn4-c3ccc(F)cc3)CC2)ccn1` gave a remaining binding of 100% (CDK5; cell-free assay, competition with immobilised ligand; 1 µM).
`Nc1nc(Nc2ccc(S(N)(=O)=O)cc2)nn1C(=O)c1c(F)cccc1F` has a remaining signal of 2.54% (CDK5 with p25; cell-free assay; 0.5 µM).
For `Cc1ccc(NC(=O)c2ccc(C)c(C(F)(F)F)c2)cc1C#Cc1nn(C2CCC(O)CC2)c2ncnc(N)c12` (stereo not drawn), the remaining signal was 87% (CDK5 with p25; cell-free assay; 10 µM).
`Oc1ccc(-c2nc(-c3ccncc3)c(-c3ccc(F)cc3)[nH]2)cc1` gave a remaining signal of 96% (CDK5 with p25; cell-free assay; 0.5 µM).
`Cc1cc(NC(=O)c2cccc3cc(-c4cccc5[nH]nc(N)c45)ccc23)ccc1F` gave an activity vs control of 103% (CDK5 with p35; enzyme activity, inhibitor; 0.1 µM).
For `CS(=O)(=O)N1CCCC(NC(=O)[C@H](CCC2CCCCC2)NC(=O)c2ccc(CNC(=O)c3cnc4ccccn34)cc2)C1` (stereo partly drawn), the remaining binding was 100% (CDK5; cell-free assay, competition with immobilised ligand; 0.1 µM).
`O=C1Nc2ccc(Cl)cc2C1=Cc1cc(Cl)c(O)c(Cl)c1` has a remaining signal of 82.6% (CDK5 with p25; cell-free assay; 0.5 µM).
For `CS(=O)(=O)N1CCCC(NC(=O)[C@H](CCC2CCCCC2)NC(=O)c2ccc(CNc3ncnc4c3nnn4-c3ccccc3)cc2)C1` (stereo partly drawn), the remaining binding was 94% (CDK5; cell-free assay, competition with immobilised ligand; 0.1 µM).
With `O=C1NC(=O)c2cc(Nc3ccc(F)cc3)c(Nc3ccc(F)cc3)cc21` the remaining signal was 85.9% (CDK5 with p25; cell-free assay; 0.5 µM).
